Values joined by “and” are separate entries in the source; they are usually repeats but may differ in a detail not shown here. Equal entries are not always repeated. Active and inactive are the calls of the source. The rule behind the calls is not given here.
Key:
[1] = molecular target: T1, Mineralocorticoid receptor (Rattus norvegicus) (UniProt P22199); test: Aldosterone (5 ug/kg) antagonist and agonist activity for urinary Na/k at 2500 ug/kg; assay type: functional; details: Urine
T1 sequence (whole entry): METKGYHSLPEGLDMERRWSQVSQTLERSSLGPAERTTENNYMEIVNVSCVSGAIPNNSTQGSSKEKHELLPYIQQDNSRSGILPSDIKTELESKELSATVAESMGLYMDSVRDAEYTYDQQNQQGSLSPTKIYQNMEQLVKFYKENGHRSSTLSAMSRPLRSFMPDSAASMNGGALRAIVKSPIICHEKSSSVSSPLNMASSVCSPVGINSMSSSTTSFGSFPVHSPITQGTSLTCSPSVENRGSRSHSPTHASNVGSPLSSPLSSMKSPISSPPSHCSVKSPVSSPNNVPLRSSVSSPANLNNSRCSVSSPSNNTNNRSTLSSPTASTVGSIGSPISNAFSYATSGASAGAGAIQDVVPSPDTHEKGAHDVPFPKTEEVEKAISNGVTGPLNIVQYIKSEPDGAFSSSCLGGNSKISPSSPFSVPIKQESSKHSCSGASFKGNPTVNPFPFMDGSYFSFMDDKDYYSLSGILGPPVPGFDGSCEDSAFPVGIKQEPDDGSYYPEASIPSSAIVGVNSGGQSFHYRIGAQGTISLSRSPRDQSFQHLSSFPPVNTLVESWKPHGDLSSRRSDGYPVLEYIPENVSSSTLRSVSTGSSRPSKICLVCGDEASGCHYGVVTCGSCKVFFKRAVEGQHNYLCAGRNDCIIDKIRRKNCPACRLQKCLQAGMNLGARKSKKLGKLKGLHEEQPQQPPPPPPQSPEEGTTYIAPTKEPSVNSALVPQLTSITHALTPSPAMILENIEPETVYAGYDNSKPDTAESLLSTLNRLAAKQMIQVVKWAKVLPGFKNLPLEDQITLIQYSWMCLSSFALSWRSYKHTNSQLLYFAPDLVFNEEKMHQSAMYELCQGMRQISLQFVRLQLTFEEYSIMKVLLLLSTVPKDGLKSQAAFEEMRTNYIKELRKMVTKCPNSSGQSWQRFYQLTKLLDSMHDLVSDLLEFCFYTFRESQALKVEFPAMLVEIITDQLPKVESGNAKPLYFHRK
How it was run: (§1)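 Male Slc:Wistar rats, 7 weeks old, bilaterally adrenalectomized 2 days before assay, kept on 0.45% NaCl. Sugar cubes replaced diet the next evening, with 6 mL 0.45% NaCl/100 g given ip that evening and again on assay morning. Aldosterone (5 μg/kg in sesame oil) or none given sc, test compound sc right after. Urinary Na and K measured by atomic absorption; Na/K reported as mean ± SE.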

[2] = molecular target: T1, Mineralocorticoid receptor (Rattus norvegicus); test: (§2) Aldosterone (0 ug/kg) antagonist and agonist activity for urinary Na/k at 0 ug/kg; assay type: functional; details: Urine; how it was run: as §1
[3] = molecular target: T1, Mineralocorticoid receptor (Rattus norvegicus); test: Aldosterone (0 ug/kg) antagonist and agonist activity for urinary Na/k at 2500 ug/kg; assay type: functional; details: Urine; how it was run: as §1
[4] = molecular target: T1, Mineralocorticoid receptor (Rattus norvegicus); test: Aldosterone (5 ug/kg) antagonist and agonist activity for urinary Na/k at 0 ug/kg; assay type: functional; details: Urine; how it was run: as §1
[5] = molecular target: T1, Mineralocorticoid receptor (Rattus norvegicus); test: as §2; assay type: functional; details: Urine; how it was run: as §1; remark: listed apart in the source
[6] = molecular target: T1, Mineralocorticoid receptor (Rattus norvegicus); test: Relative binding affinity against mineralocorticoid receptor of rat kidney at 25 degree Centigrade
How it was run: (§3)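 Kidney cytosol from male Sprague-Dawley rats (4-8 weeks), adrenalectomized 1-2 days before, prepared in pH 7.5 phosphate buffer with DTT, sucrose and 10 mM molybdate, spun at 200000g. Incubated with competitor (0.4 nM-40 μM) and about 1 nM 3H-aldosterone for 42-48 h at 0 °C or 100-120 min at 25/26 °C. Dextran-coated charcoal separation. RBA = ratio of 50%-inhibition concentrations versus aldosterone standard (=100).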

[7] = molecular target: T1, Mineralocorticoid receptor (Rattus norvegicus); test: Aldosterone (5 ug/kg) antagonist and agonist activity for urinary Na/k at 25000 ug/kg; assay type: functional; details: Urine; how it was run: as §1
[8] = molecular target: T1, Mineralocorticoid receptor (Rattus norvegicus); test: Relative binding affinity against mineralocorticoid receptor of rat kidney at 0 degree Centigrade; how it was run: as §3
[9] = molecular target: T1, Mineralocorticoid receptor (Rattus norvegicus); test: Aldosterone (0 ug/kg) antagonist and agonist activity for urinary Na/k at 25000 ug/kg; assay type: functional; details: Urine; how it was run: as §1
[10] = molecular target: T1, Mineralocorticoid receptor (Rattus norvegicus); test: Aldosterone (0 ug/kg) antagonist activity for urinary Na/k at 0 ug/kg; assay type: functional; details: Urine; how it was run: as §1
[11] = molecular target: T1, Mineralocorticoid receptor (Rattus norvegicus); test: Aldosterone (5 ug/kg) antagonist activity for urinary Na/k at 0 ug/kg; assay type: functional; details: Urine; how it was run: as §1
[12] = molecular target: T2, Androgen receptor (Rattus norvegicus) (UniProt P15207); test: Relative binding affinity against androgen receptor of rat prostate at 0 degree centigrade; N means negative, < 0.1
T2 sequence (whole entry): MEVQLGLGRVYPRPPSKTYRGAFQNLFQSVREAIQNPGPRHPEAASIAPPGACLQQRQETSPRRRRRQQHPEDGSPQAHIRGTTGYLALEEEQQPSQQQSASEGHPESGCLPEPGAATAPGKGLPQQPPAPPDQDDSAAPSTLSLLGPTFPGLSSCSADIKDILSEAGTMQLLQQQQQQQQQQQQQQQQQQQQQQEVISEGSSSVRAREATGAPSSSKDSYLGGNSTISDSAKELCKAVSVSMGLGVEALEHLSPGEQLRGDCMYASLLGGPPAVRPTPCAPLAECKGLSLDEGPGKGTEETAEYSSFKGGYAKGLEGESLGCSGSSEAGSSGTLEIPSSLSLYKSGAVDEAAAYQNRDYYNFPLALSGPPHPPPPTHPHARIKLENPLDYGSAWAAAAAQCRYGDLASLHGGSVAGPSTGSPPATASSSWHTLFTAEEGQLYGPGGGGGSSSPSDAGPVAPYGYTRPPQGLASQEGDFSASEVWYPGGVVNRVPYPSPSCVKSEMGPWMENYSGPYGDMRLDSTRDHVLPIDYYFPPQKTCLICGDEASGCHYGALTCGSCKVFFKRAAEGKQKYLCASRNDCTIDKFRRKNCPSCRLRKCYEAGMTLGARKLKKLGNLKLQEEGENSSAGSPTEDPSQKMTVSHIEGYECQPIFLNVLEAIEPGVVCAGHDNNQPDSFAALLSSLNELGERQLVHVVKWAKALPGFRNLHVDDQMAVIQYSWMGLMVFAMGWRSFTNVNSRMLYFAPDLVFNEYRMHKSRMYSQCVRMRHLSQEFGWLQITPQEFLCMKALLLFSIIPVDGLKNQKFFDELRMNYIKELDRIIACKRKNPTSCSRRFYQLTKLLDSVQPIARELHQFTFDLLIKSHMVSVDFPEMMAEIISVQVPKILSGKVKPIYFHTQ
How it was run: (§4)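 Ventral prostate cytosol from rats (4-5 weeks) castrated 1 day before, prepared in pH 7.5 phosphate buffer and spun 2 h at 200000g. Incubated with competitor (0.4 nM-40 μM) and 3H-DHT or 3H-methylnandrolone for 16-20 h at 0 °C or 2 h at 15 °C. Dextran-coated charcoal separation. RBA taken against DHT standard (=100); negative means RBA <0.1%.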

[13] = molecular target: T1, Mineralocorticoid receptor (Rattus norvegicus); test: Aldosterone (5 ug/kg) antagonist activity for urinary Na/k at 250 ug/kg; assay type: functional; details: Urine; how it was run: as §1
[14] = molecular target: T1, Mineralocorticoid receptor (Rattus norvegicus); test: Aldosterone (5 ug/kg) antagonist activity for urinary Na/k at 2500 ug/kg; assay type: functional; details: Urine; how it was run: as §1
[15] = molecular target: T1, Mineralocorticoid receptor (Rattus norvegicus); test: Relative binding affinity against mineralocorticoid receptor of rat kidney at 0 degree centigrade; value ranges from 44-58%; how it was run: as §3
[16] = molecular target: T1, Mineralocorticoid receptor (Rattus norvegicus); test: Agonist activity for urinary Na/k at 2500 ug/kg; assay type: functional; details: Urine; how it was run: as §1
[17] = molecular target: T1, Mineralocorticoid receptor (Rattus norvegicus); test: Agonist activity for urinary Na/k at 25000 ug/kg; assay type: functional; details: Urine; how it was run: as §1
[18] = molecular target: T1, Mineralocorticoid receptor (Rattus norvegicus); test: Aldosterone (5 ug/kg) antagonist activity for urinary Na/k at 25000 ug/kg; assay type: functional; details: Urine; how it was run: as §1
[19] = molecular target: T1, Mineralocorticoid receptor (Rattus norvegicus); test: Agonist activity for urinary Na/k at 250 ug/kg; assay type: functional; details: Urine; how it was run: as §1
[20] = molecular target: T2, Androgen receptor (Rattus norvegicus); test: Relative binding affinity against androgen receptor of rat prostate at 15 degree centigrade; N means negative, < 0.1; how it was run: as §4
[21] = molecular target: T1, Mineralocorticoid receptor (Rattus norvegicus); test: Aldosterone (5 ug/kg) antagonist and agonist activity for urinary Na/k at 25 ug/kg; assay type: functional; details: Urine; how it was run: as §1
[22] = molecular target: T1, Mineralocorticoid receptor (Rattus norvegicus); test: Aldosterone (0 ug/kg) antagonist and agonist activity for urinary Na/k at 2.5 ug/kg; assay type: functional; details: Urine; how it was run: as §1
[23] = molecular target: T1, Mineralocorticoid receptor (Rattus norvegicus); test: Aldosterone (5 ug/kg) antagonist and agonist activity for urinary Na/k at 2.5 ug/kg; assay type: functional; details: Urine; how it was run: as §1
[24] = molecular target: T1, Mineralocorticoid receptor (Rattus norvegicus); test: Aldosterone (0 ug/kg) antagonist and agonist activity for urinary Na/k at 25 ug/kg; assay type: functional; details: Urine; how it was run: as §1
[25] = molecular target: T1, Mineralocorticoid receptor (Rattus norvegicus); test: Relative binding affinity against mineralocorticoid receptor of rat kidney at 25 degree centigrade; value ranges from […]-[…]%
[26] = molecular target: T1, Mineralocorticoid receptor (Rattus norvegicus); test: Relative binding affinity against mineralocorticoid receptor of rat kidney at 0 degree centigrade; value ranges from […]-[…]%
[27] = molecular target: T1, Mineralocorticoid receptor (Rattus norvegicus); test: Aldosterone (0 ug/kg) antagonist and agonist activity for urinary Na/k at 250 ug/kg; assay type: functional; details: Urine; how it was run: as §1
[28] = molecular target: T1, Mineralocorticoid receptor (Rattus norvegicus); test: Aldosterone (5 ug/kg) antagonist and agonist activity for urinary Na/k at 250 ug/kg; assay type: functional; details: Urine; how it was run: as §1
[29] = molecular target: T1, Mineralocorticoid receptor (Rattus norvegicus); test: Relative binding affinity against mineralocorticoid receptor of rat kidney at 0 degree centigrade; value ranges from 36-63%; how it was run: as §3

SMILES	Activity [1]	Activity [3]	Activity [4]	Activity [5]	RBA [6]	RBA [8]	RBA [12]	also measured
CC12CCC(=O)C=C1CCC1C3CC[C@@]4(CCC(=O)O4)C34COC(C4)[C@@H]12 (stereo not given in full)	2.4	8.8	1.1 and 0.7	3.8	1.1%	1.8%	–	Activity [2]: 7.7; Activity [7]: 2.2; Activity [9]: 3.8
CC(=O)S[C@@H]1CC2=CC(=O)CCC2(C)C2C3CC4(CO3)C(CC[C@@]43CCC(=O)O3)C21 (stereo not given in full)	1.6	6.4	1.1	7.7	0.4%	0.1%	–	–
CC(=O)S[C@@H]1CC2=CC(=O)CC[C@]2(C)[C@H]2CC[C@@]3(C)[C@@H](CC[C@@]34CCC(=O)O4)[C@H]12	–	–	–	–	–	–	–	RBA [25]: 11%; RBA [26]: 2.3%; Activity [13]: 0.93; Activity [14]: 1.47; Activity [18]: 2.83
CC12CCC(=O)C=C1CCC1C3CCC(C(=O)CO)C34COC(C4)[C@@H]12 (stereo not given in full)	–	–	0.8	3.5	32%	–	inactive	Activity [27]: 1.8; Activity [28]: 1.7; RBA [29]: 36%

Further lines, with some results ahead:

Activity [1]	Activity [3]	Activity [4]	Activity [5]	RBA [6]	RBA [8]	RBA [12]	SMILES	also measured
–	–	–	–	100%	100%	–	C[C@]12CCC(=O)C=C1CC[C@@H]1[C@@H]2[C@@H](O)C[C@]2(C=O)[C@@H](C(=O)CO)CC[C@@H]12	–
2.5	3.5	0.4	5.1	23%	–	inactive	CC12CCC(=O)C=C1CCC1C3CC[C@@]4(CCC(=O)O4)C34COC(C4)[C@@]12F (stereo not given in full)	Activity [10]: 4.07; Activity [11]: 0.75; Activity [13]: 1.33; Activity [14]: 2.08; RBA [15]: 44%; Activity [16]: 2.7; Activity [17]: 1.95; Activity [18]: 2.13; Activity [19]: 3.42; RBA [20]: inactive
–	–	1	4.8	270%	320%	inactive	CC12CCC(=O)C=C1CCC1C3CCC(C(=O)CO)C34COC(C4)[C@@]12F (stereo not given in full)	Activity [21]: 0.1; Activity [22]: 2.8; Activity [23]: 0.7; RBA [20]: inactive; Activity [24]: 0.3
